Xi reactivation: activators of inactive X chromosome reactivation, primary screen, imaging, XiGFP fibroblasts, GFP high-content imaging, set 2; XiGFP mouse fibroblasts, % GFP-positive cells imaging, 3 d; cells co-treated with 5-aza-dC sensitizer; scaled so ellipticine positive control = 100%; activation, % at 7.58 µM; 360,000 tested, 0.055% active; AID 743238, 2013;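 active = mean normalized replicate activation at least 10% and every replicate at or above 10%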;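 also: 0% = median of on-plate neutral control wells and 100% = ellipticine 6 µM median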
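System: 68-5-11 XiGFP fibroblast line | Buffer or medium: DMEM containing 5-aza-dC | Compound: Single point | Times: Compounds 3 days, fix/stain 15 min at room temperature | Benchmarks: Positive control ellipticine, 6 µM final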
E-sel inducer: E-selectin induction in HUVECs, primary screen, imaging, HUVEC, immunofluorescence imaging, single point; P16581; normalized: neutral wells 0, TNF-alpha wells 100; activation, % at 7.58 µM; 260,000 tested, 0.37% active; AID 686992, 2013;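 active = mean E-selectin-positive cell signal at least 10% of the positive control, reached in at least 60% of replicates, without over 20% cell loss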
Target sequence (P16581 whole entry, looked up): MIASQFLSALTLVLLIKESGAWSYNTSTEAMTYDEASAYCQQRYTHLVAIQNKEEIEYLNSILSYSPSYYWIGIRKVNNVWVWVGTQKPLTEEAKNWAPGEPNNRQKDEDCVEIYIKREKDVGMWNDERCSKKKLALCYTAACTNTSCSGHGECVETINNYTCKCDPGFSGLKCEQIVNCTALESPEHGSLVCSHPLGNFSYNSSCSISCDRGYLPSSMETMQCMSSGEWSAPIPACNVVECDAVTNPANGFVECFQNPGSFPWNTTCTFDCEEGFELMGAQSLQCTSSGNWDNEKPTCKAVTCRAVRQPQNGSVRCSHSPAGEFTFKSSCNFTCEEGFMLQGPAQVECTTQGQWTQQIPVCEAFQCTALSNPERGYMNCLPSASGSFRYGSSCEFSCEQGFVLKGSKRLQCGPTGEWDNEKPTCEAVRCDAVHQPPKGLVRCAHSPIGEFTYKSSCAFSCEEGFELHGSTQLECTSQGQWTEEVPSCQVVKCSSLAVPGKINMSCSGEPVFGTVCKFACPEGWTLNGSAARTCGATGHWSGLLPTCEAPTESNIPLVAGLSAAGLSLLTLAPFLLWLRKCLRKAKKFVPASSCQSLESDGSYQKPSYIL
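Read-out basis: % PE-positive cells; Test system: HUVEC primary endothelial cells; Technique: immunofluorescence imaging; Dosing: single-point compound dose.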
* marks the source's active call; other numbers are inactive results; ? = inconclusive; . = not tested or not shown. This is one part of a sample in which hits are shown more often than they occur.

SMILES | Xi reactivation | E-sel inducer
C[C@@H]1CN([C@H](C)CO)C(=O)c2cc(NC(=O)Cn3cnnn3)ccc2O[C@H]1CN(C)C | -0.1 | .
O=C(Nc1nnc(-c2cccnc2)s1)c1cccs1 | -0.2 | -0.1
O=C(NNS(=O)(=O)c1ccc(F)cc1)c1cccc(O)c1 | 0.0 | .
COc1ccc2c3c([nH]c2c1)[C@@H](CO)N(C(=O)C1CCOCC1)CC31CCN(C)CC1 | 0.3 | 0.2
C[C@H](CO)N1C[C@H](C)[C@@H](CN(C)C(=O)NC2CCCCC2)Oc2ccc(NS(=O)(=O)c3ccc(F)cc3)cc2CC1=O | -0.5 | -0.1
CCCC(=O)N1CC2(C1)CN(C(=O)C1CCCC1)[C@H](CO)c1[nH]c3cc(OC)ccc3c12 | 0.4 | .
Cc1ccc(COc2ccc(/C=N/O)cc2)cc1 | 0.0 | 106.6*
COc1ccccc1/C=N\NC(=O)c1ccc(COc2ccc(C)c(C)c2)o1 | 0.0 | 48.1*
C[C@@H](NC(=O)C[C@@H]1CC[C@H]2[C@@H](COC[C@H](O)CN2Cc2ccc(C(F)(F)F)cc2)O1)c1ccccc1 | 0.0 | 0.3
O=[N+]([O-])c1ccc2c(c1)CCO[C@@]21O[C@H](CCO)C[C@H](O)[C@H]1O | 0.3 | .
C[C@H](CO)N1C[C@H](C)[C@H](CN(C)C)Oc2ccc(NC(=O)Nc3ccccc3)cc2CC1=O | -0.1 | 273.5*
C[C@H]1CN([C@@H](C)CO)C(=O)Cc2cc(NC(=O)Cc3ccccc3)ccc2O[C@@H]1CN(C)S(C)(=O)=O | 0.0 | -12.5
O=C(NCCc1ccccc1)c1ccc(S(=O)(=O)N2CCCCC2)cc1 | 0.1 | -0.1
Cc1cc(Cl)cc2c(N=Nc3ccccc3C(=O)O)c(O)[nH]c12 | 0.2 | .
CCN1CCN(c2nc3ccccc3n3cnnc23)CC1 | -0.1 | 0.9
CN(C1CCCC1)C1CCN(C(=O)CNC(=O)/C=C/c2ccc(F)cc2)CC1 | 0.4 | -0.4
C[C@H]1CN([C@@H](C)CO)C(=O)c2cc(NC(=O)Nc3ccc(F)cc3)ccc2O[C@H]1CN(C)S(=O)(=O)c1cccs1 | -0.2 | 26.5*
O=C1c2oc3ccccc3c(=O)c2C(c2cccc(O)c2)N1CCCN1CCOCC1 (stereo not drawn) | 0.3 | 0.8
C[C@@H]1CN([C@@H](C)CO)C(=O)c2cc(NC(=O)Nc3ccc(C(F)(F)F)cc3)ccc2O[C@@H]1CN(C)Cc1ccc(C(F)(F)F)cc1 | 0.3 | 1.1
CCN(CC)c1ccc(/C=N/NC(=O)c2cc(C)nc3ccccc23)cc1 | 0.2 | .
Cc1cc(N2CCN(C)CC2)nc2ccc(NC(=S)NCCCN3CCc4ccccc4C3)cc12 | 2.9 | 2.1
O=C(C[C@H]1CC[C@H](NC(=O)C2CCC2)[C@@H](CO)O1)NC1CCCCC1 | -0.3 | -0.3
CO[C@H]1CN(C)C(=O)c2ccc(NC(=O)NC(C)C)cc2OC[C@@H](C)N(S(C)(=O)=O)C[C@@H]1C | -0.3 | -0.3
Cc1ccc(S(=O)(=O)N(C)C[C@@H]2Oc3c(NS(=O)(=O)c4ccc(Cl)cc4)cccc3C(=O)N([C@@H](C)CO)C[C@H]2C)cc1 | 0.0 | 49.1*
COc1ccc(CCn2c(=O)c3cccnc3n(Cc3cccc([N+](=O)[O-])c3)c2=O)cc1OC | 0.2 | 26.8*
SMILES | Xi reactivation | E-sel inducer
COc1ccc(S(=O)(=O)N(C)C[C@@H]2OCCCC[C@@H](C)Oc3ccc(NS(=O)(=O)c4cccs4)cc3C(=O)N([C@@H](C)CO)C[C@H]2C)cc1 | 0.2 | -0.1
C[C@H](CO)N1C[C@H](C)[C@H](CN(C)S(=O)(=O)c2ccccc2)Oc2c(NC(=O)C3CC3)cccc2C1=O | 0.1 | 0.1
C[C@@H]1CN([C@@H](C)CO)C(=O)c2cccc(NS(=O)(=O)c3cn(C)cn3)c2O[C@H]1CN(C)Cc1ccncc1 | -0.8 | 53.4*
CN(C)C(=O)C[C@H]1CC[C@H]2[C@@H](COC[C@H](O)CN2S(=O)(=O)c2ccccc2)O1 | 0.4 | 0.0
C=CCn1c(=O)c2c(nc(-c3ccc(S(=O)(=O)O)cc3)n2C)n(C)c1=O | 0.0 | -0.1
Cc1ccc(Cl)c2c(N=Nc3ccccc3)c(O)[nH]c12 | 26.7* | .
COc1ccc(S(=O)(=O)N(C)C[C@H]2Oc3ccc(NC(=O)CCCN(C)C)cc3C(=O)N([C@@H](C)CO)C[C@H]2C)cc1 | 0.4 | 97.0*
Cc1ccsc1C1Nc2ccccc2-c2nc3ccccc3n21 (stereo not drawn) | 30.2* | 3.2
COc1ccc(NC(=O)N(C)C[C@H]2Oc3c(NS(=O)(=O)c4cn(C)cn4)cccc3C(=O)N([C@H](C)CO)C[C@H]2C)cc1 | 3.0 | ?
O=C(C1=COCCO1)N(Cc1nnc(-c2ccc(Cl)cc2)o1)C1CC1 | 0.0 | .
Nc1c(C(=O)Nc2ccc(S(=O)(=O)N3CCCC3)cc2)sc2nc3ccc(OC(F)(F)F)cc3cc12 | 3.6 | .
COc1ccc(S(=O)(=O)N(C)C[C@H]2Oc3ccc(NC(=O)Nc4ccc5c(c4)OCO5)cc3CC(=O)N([C@H](C)CO)C[C@H]2C)cc1 | -0.1 | 36.3*
Cc1ccc(NC(=O)CC(=O)Nc2ccc(C)c(C)c2)cc1C | -0.1 | 0.0

Screens as filed in PubChem.
